Only a selection was taken, and hits are over-represented in it overall.
NLRP3 yeast inh: blocks the NALP3 inflammasome reconstituted in yeast; Yeast reconstituted NLRP3/ASC/caspase-1, beta-gal luminescence, 24 h; inhibition, % at 10 µM; 0.39% of 330,000 active;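 active means inhibition of 50% or more; inactive means inhibition below 50%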;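 further: plate controls were induced DMSO wells for no effect and uninduced yeast grown without galactose for full effect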
Calb FLC: C. albicans growth modulation with fluconazole; C. albicans CaCi-2 + fluconazole, Alamar Blue growth, 48 h; growth inhibition, % (test concentration not listed); 0.57% of 300,000 active; AID 1979;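 active means growth inhibition above about 58% in most replicates, limit read from the data, passing the limit was not always enough; inconclusive means exactly half the replicates above a set limit; inactive means most replicates below a set limit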;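 further: all wells also contain fluconazole at 8 µg/ml as a sub-toxic cotreatment; 0% = median of DMSO wells and 100% = median of geldanamycin control wells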
T cruzi repl: T. cruzi replication inhibition; T. cruzi beta-gal in NIH3T3, luminescence, 90 h; inhibition, % (no concentration beside the values); 1.4% of 300,000 active; AID 1885;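 active means mean inhibition across valid replicates above about 55%, limit read from the data; inconclusive means mean below that limit but half or more replicates reach it; inactive means mean below it, under half of replicates reach it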;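 further: signal also drops with host cell toxicity which is not excluded here; 0% = plate median of DMSO wells and 100% = zero luminescence signal; higher percent means less beta-gal luminescence so fewer parasites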
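Material: NIH/3T3 host cells with β-galactosidase reporter T. cruzi; Input: 5,000 host fibroblasts per well; Medium: DMEM, 2% fetal bovine serum; Compound: 50 nL DMSO compound solution per well; Schedule: 3 h host attachment, then at least 90 h co-culture; Detection: luminescent β-galactosidase signal after 60 min lysis.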
PolyA inh: yeast polyadenylation inhibition; activity score, % at 12 µM; S. cerevisiae SKY197-pL101 polyadenylation reporter, beta-gal luminescence; efflux-impaired pdr1/pdr3 knockout yeast; score 100 = 6 SD above DMSO; 0.02% of 300,000 active;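 active means lowest replicate activity score at least 50, where 100 means six control SD above control mean; inconclusive means lowest score under 50 but half or more replicates reach 50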;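 further: yeast exposed to compound for 9 h at 30 °C; higher score means more reporter readthrough which indicates perturbed polyadenylation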
L major viab: reduces viability of Leishmania major promastigotes. resazurin fluorescence viability. inhibition, % at 10 µM. 9% of 200,000 active. AID 1063; in the data active means inhibition above about 50%;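 further: promastigotes grown with compound for 44 hours at 28 °C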
NALP1 yeast inh: blocks the NALP1 inflammasome reconstituted in yeast; S. cerevisiae NALP1/ASC/caspase-1 growth, X-gal OD620, 72 h; 0.61% of 280,000 active; inhibition, % at 10 µM; AID 2071; in the data active means inhibition mostly above about 24%, no sharp cut-off; inactive means mostly below about 32%
* marks the source's active call; other numbers are inactive results; ? = inconclusive; / = no result given.

SMILES	NLRP3 yeast inh	Calb FLC	T cruzi repl	PolyA inh	L major viab	NALP1 yeast inh
CC(C)NC(=O)CN(C(=O)CCC(=O)Nc1ccccn1)c1ccc(F)c(Cl)c1	10.1	14.0	2.4	3.1	0.8	-2.2
O=C(CCN1C(=O)c2cccc3cccc(c23)C1=O)N1CCOCC1	12.6	-5.7	-8.5	-7.8	4.4	3.2
CCOCCCNC(=S)Nc1ccc2nc(N3CCCC3)cc(C)c2c1	11.2	-6.7	31.0	-2.3	99.6*	11.2
CCCCn1cnc2c(c1=O)c1nc3ccccc3nc1n2Cc1ccc2c(c1)OCO2	11.1	3.3	-8.4	6.1	/	17.8
C=CCNC(=O)CN(c1ccc(F)c(Cl)c1)S(C)(=O)=O	5.9	-4.5	14.2	-4.1	-6.1	14.1
CCCCOc1cccc(C(=O)NNC(=S)NC2CCCCC2)c1	17.1	104.7*	-7.7	-0.1	10.9	-6.3
CCC(Sc1nnc(C)s1)C(=O)Nc1nccs1 (configuration not stated)	23.2	-5.3	2.6	-1.0	-7.7	12.4
O=C(Nc1ccc(F)cc1)Nc1ccc(N2CCCC2)c(S(=O)(=O)Nc2ccccc2Cl)c1	12.2	-4.7	19.3	0.5	98.1*	26.7
CCOc1ccc2nc(N3CCC(C(=O)N4CCN(C(=O)c5ccco5)CC4)CC3)sc2c1	20.7	-16.5	5.4	-3.6	3.0	14.0
CC1Oc2cc3oc4c(O)c5c(cc4c(=O)c3c(O)c2C1(C)C)C=CC(C)(C)O5 (configuration not stated)	-0.8	-3.6	9.5	7.1	/	/
O=C(CC12CC3CC(CC(C3)C1)C2)N1CCCC1	21.0	1.3	-0.9	-3.0	-3.6	37.2*
Cc1ccc(NC(=S)N2CCCC(c3nc4ccccc4[nH]3)C2)cc1 (configuration not stated)	20.1	-2.9	-1.3	2.1	88.7*	3.1
O=C(O)CN1C(=O)COc2ccc(S(=O)(=O)N3CCCCCC3)cc21	1.0	14.8	-21.5	16.6	/	-0.5
Cc1ccn2c(Nc3ccc4c(c3)OCO4)c(-c3ccccn3)nc2c1	40.9	-22.6	38.2	-37.4	100.5*	9.4
C=CCn1c(SCC(=O)N2CC(=O)Nc3ccccc32)nc2scc(-c3cccs3)c2c1=O	4.7	-1.1	24.3	1.0	65.1*	9.5
Cc1cc(C(=O)N/N=C/c2ccc([N+](=O)[O-])o2)c(C)o1	-11.2	10.5	49.0	12.5	/	5.2
Cc1cc(C(=O)NC(=S)Nc2cccc(NC(=O)C(C)C)c2)ccc1[N+](=O)[O-]	12.0	-10.9	2.0	7.5	81.9*	35.3
CCc1ccc(N2C(=O)Cc3c2nc(N)c(C#N)c3N)cc1	-0.7	15.4	-12.1	-24.3	7.0	10.1
CC(=O)NC(NC(=S)Nc1ccc(N=Nc2ccccc2)cc1)C(Cl)(Cl)Cl (configuration not stated)	8.8	2.5	46.1	-17.4	63.7*	-10.5
O=C(Oc1ccc(NC2=C(Cl)C(=O)c3ccccc3C2=O)cc1)c1ccc([N+](=O)[O-])cc1	/	?	63.3*	-11.1	8.1	18.7
CC(=O)c1ccc(Nc2cc(C)nc3c(C)cc(C)cc23)cc1	-0.1	-6.6	21.4	-9.4	100.2*	24.8
Cc1cc2cc(C(c3nnnn3C(C)(C)C)N(Cc3ccco3)CC3CCCO3)c(=O)[nH]c2cc1C (configuration not stated)	-6.7	13.2	7.4	0.6	-5.8	4.8
O=C(Cc1ccc(Cl)cc1)NNC(=O)Nc1cccc2ccccc12	8.0	4.6	2.4	3.0	-2.8	9.1
CCN(CC)c1nc(Nc2ccc([N+](=O)[O-])cc2)nc(N(CC)CC)n1	17.1	2.4	44.9	30.6	/	8.4
O=C(NC1CCN(Cc2ccccc2)C1)c1cc(COc2ccc(F)cc2F)on1 (configuration not stated)	20.7	16.9	?	3.7	9.9	28.5*
SMILES	NLRP3 yeast inh	Calb FLC	T cruzi repl	PolyA inh	L major viab	NALP1 yeast inh
COc1ccc(OCCn2c(=N)n(CCO)c3ccccc32)cc1	-6.0	7.0	3.8	23.3	-0.9	33.2
CCOc1ccccc1NC(=O)CSc1nnc(CNC(=O)c2ccccc2F)o1	8.3	3.1	10.6	11.0	/	10.6
Cc1cc(C)c(Cn2cnc(-c3ccc([N+](=O)[O-])cc3)c2)c(C)c1	-2.7	-12.6	24.4	-8.4	0.6	-13.5
Oc1ccc2ccccc2c1C=NCc1cn2ccsc2n1	6.3	-7.3	3.3	-20.1	95.2*	-16.6
Cc1ccc(Cl)cc1N1CCN(C(=O)c2ccc(NS(=O)(=O)c3c(C)noc3C)cc2)CC1	7.0	10.0	34.6	-8.2	96.4*	-0.8
Cc1ccn2c(=O)nc(SCC(=O)N3CCN(c4ccccc4)CC3)nc2c1	7.7	-11.5	-2.3	31.1	/	/
COc1ccc2[nH]cc(CCNS(=O)(=O)c3ccc(C)cc3)c2c1	2.9	11.5	-10.4	12.5	/	-0.9
NC(=S)N/N=C\c1c2ccccc2cc2ccccc12	/	/	/	/	15.4	29.8
Cc1cc(NC(=O)CNC(=O)C2CCCCC2)no1	3.2	/	/	/	-6.2	34.2
C=CCOC(=O)C1=C(C)NC(SCC(N)=O)=C(C#N)C1c1ccc(C)cc1 (configuration not stated)	16.6	-18.2	25.0	2.6	/	2.8
Cn1cc(C(=O)N/N=C/C2=C(N3CCOCC3)C(=C\c3ccccc3)/CC2)ccc1=O	4.7	-21.3	-12.2	-1.8	-4.1	12.0
O=C(NCCOc1cccc2cccnc12)c1cccs1	3.0	-7.2	-8.1	-5.7	-0.9	8.0
Cc1cccc(C)c1NC(=O)COc1cccc(/C=N/NC(=O)C(=O)NCc2ccccc2)c1	-14.8	-2.4	-8.4	-9.4	-7.0	4.1
O=C(NCCC1=CCCCC1)C(=O)NCC(c1ccco1)N1CCN(c2ccc(F)cc2)CC1 (configuration not stated)	13.2	-0.2	-16.9	30.9	80.3*	11.6
Cc1ccccc1CN1CCCC(C(=O)Nc2ccccc2Oc2cccnc2)C1 (configuration not stated)	4.8	3.4	27.5	-5.5	/	-12.6
COc1ccc(C2=NN(C(=O)CCC(=O)O)C(c3ccc(Br)cc3)C2)cc1 (configuration not stated)	9.6	13.8	0.3	5.0	/	6.3
Cc1ccc(C(=O)Nc2ccccc2SCC2CSc3nc4ccccc4c(=O)n32)cc1 (configuration not stated)	8.8	2.6	3.8	-9.5	50.4*	-13.0
CCn1cc(C(=O)N2CCN(c3cccc(Cl)c3)CC2)c2cc(OC)c(OC)cc2c1=O	7.1	1.5	10.7	-23.7	91.8*	7.2
COc1cccc(NC(=O)N(CCCN2CCOCC2)C(C)c2cc3ccccc3o2)c1 (configuration not stated)	14.9	4.3	18.6	-11.0	98.6*	17.4
c1ccc(Nc2nc(-c3ccncc3)cs2)cc1	31.3	3.9	65.2*	-0.8	6.9	17.2
CCN(CC)C(=O)c1ccc(COc2ccccc2Cl)cc1	22.4	1.2	6.5	-15.7	63.1*	0.5
Cc1oc(-c2cccc(F)c2)nc1CN1CCCCC1CCc1ccccn1 (configuration not stated)	9.2	-8.1	?	-28.3	15.8	0.9
COc1ccccc1C1CC(c2ccc(Br)cc2)=NN1C(=O)c1cccnc1 (configuration not stated)	2.9	-16.9	29.7	-7.4	51.1*	4.1
CCCOc1ccc(OCCNC2CCCC2)cc1	6.5	-57.7	-16.7	-3.0	94.2*	15.7
